# Measurements reported in ChEMBL document CHEMBL2062460, “Disubstituted thiourea derivatives and their activity on CNS: synthesis and biological evaluation” (Eur J Med Chem, 2012).
# Active and inactive are the calls of the source. No cut-off for these calls is given here.
# How the values were obtained:
# [1] = test system: Staphylococcus aureus; test: Antibacterial activity against Staphylococcus aureus ATCC 29213 after 18 hrs by twofold serial agar dilution technique; format: functional; details: ATCC 29213, 18 h
# Summary of the method: (§1)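 Twofold serial agar dilution on Mueller–Hinton II agar, following CLSI guidelines. Compounds were dissolved in methanol or DMSO and tested at final agar concentrations of 3.125–400 µg/mL. Final inoculum was 10^4 CFU/mL.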
# [2] = test system: Staphylococcus aureus; test: Antibacterial activity against methicillin-susceptible Staphylococcus aureus clinical isolate 372/09 after 18 hrs by twofold serial agar dilution technique; format: functional; details: clinical isolate 372/09, 18 h
# Summary of the method: (§2)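 Clinical isolates came from patients in Warsaw Medical University Hospitals and were classed as methicillin-susceptible or -resistant. MIC was determined by twofold serial agar dilution on Mueller–Hinton II agar (CLSI), 3.125–400 µg/mL in agar, with compounds in methanol or DMSO. Inoculum was 10^4 CFU/mL and plates were read after 18 h at 35 °C.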
# [3] = test system: Micrococcus luteus; test: Antibacterial activity against Micrococcus luteus ATCC 10240 after 18 hrs by twofold serial agar dilution technique; format: functional; details: ATCC 10240, 18 h
# [4] = test system: Staphylococcus epidermidis; test: Antibacterial activity against methicillin-resistant Staphylococcus epidermidis clinical isolate 341/09 after 18 hrs by twofold serial agar dilution technique; format: functional; details: clinical isolate 341/09, 18 h; summary of the method: as §2
# [5] = test system: Candida parapsilosis; test: Antifungal activity against Candida parapsilosis ATCC 22019 at 400 ug/disc after 18 hrs by disc diffusion method; format: functional, organism-based
# Summary of the method: (§3)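 Yeasts tested by disc diffusion (CLSI) on RPMI agar with 2% glucose; 9 mm paper discs bearing 400 µg compound from methanol or DMSO solution; inhibition zone diameter read after 18 h at 35 °C.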
# [6] = test system: Staphylococcus aureus; test: Antibacterial activity against methicillin-resistant Staphylococcus aureus clinical isolate 275/08 after 18 hrs by twofold serial agar dilution technique; format: functional; details: clinical isolate 275/08, 18 h; summary of the method: as §2
# [7] = test system: Pseudomonas aeruginosa; test: Antibacterial activity against Pseudomonas aeruginosa NCTC 6749 at 400 ug/disc after 18 hrs by disc diffusion method; format: functional, organism-based
# Summary of the method: (§4)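 Disc diffusion per CLSI on Mueller–Hinton II agar; 9 mm paper discs loaded from methanol or DMSO solutions to 400 µg per disc, dried; growth inhibition zone diameter read after 18 h at 35 °C.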
# [8] = test system: Bacillus subtilis; test: Antibacterial activity against Bacillus subtilis ATCC 6633 at 400 ug/disc after 18 hrs by disc diffusion method; format: functional; details: ATCC 6633, 18 h, read-out: DIZ; summary of the method: as §4
# [9] = test system: Bacillus subtilis; test: Antibacterial activity against Bacillus subtilis ATCC 6633 after 18 hrs by twofold serial agar dilution technique; format: functional; details: ATCC 6633, 18 h
# [10] = test system: Staphylococcus aureus; test: Antibacterial activity against methicillin-susceptible Staphylococcus aureus clinical isolate 339/09 after 18 hrs by twofold serial agar dilution technique; format: functional; details: clinical isolate 339/09, 18 h; summary of the method: as §2
# [11] = test system: Staphylococcus aureus; test: Antibacterial activity against Staphylococcus aureus NCTC 4163 after 18 hrs by twofold serial agar dilution technique; format: functional; details: NCTC 4163, 18 h; summary of the method: as §1
# [12] = test system: Staphylococcus epidermidis; test: Antibacterial activity against methicillin-resistant Staphylococcus epidermidis clinical isolate 315/08 after 18 hrs by twofold serial agar dilution technique; format: functional; details: clinical isolate 315/08, 18 h; summary of the method: as §2
# [13] = test system: Pseudomonas aeruginosa; test: Antibacterial activity against Pseudomonas aeruginosa ATCC 15442 at 400 ug/disc after 18 hrs by disc diffusion method; format: functional, organism-based; summary of the method: as §4
# [14] = test system: Escherichia coli; test: Antibacterial activity against Escherichia coli NCTC 8196 at 400 ug/disc after 18 hrs by disc diffusion method; format: functional, organism-based; summary of the method: as §4
# [15] = test system: Staphylococcus epidermidis; test: Antibacterial activity against methicillin-resistant Staphylococcus epidermidis clinical isolate 316/08 after 18 hrs by twofold serial agar dilution technique; format: functional; details: clinical isolate 316/08, 18 h; summary of the method: as §2
# [16] = test system: Staphylococcus epidermidis; test: Antibacterial activity against methicillin-resistant Staphylococcus epidermidis clinical isolate 317/08 after 18 hrs by twofold serial agar dilution technique; format: functional; details: clinical isolate 317/08, 18 h; summary of the method: as §2
# [17] = test system: Micrococcus luteus; test: Antibacterial activity against Micrococcus luteus ATCC 10240 at 400 ug/disc after 18 hrs by disc diffusion method; format: functional; details: ATCC 10240, 18 h, read-out: DIZ; summary of the method: as §4
# [18] = test system: Staphylococcus aureus; test: Antibacterial activity against methicillin-susceptible Staphylococcus aureus clinical isolate 261/08 after 18 hrs by twofold serial agar dilution technique; format: functional; details: clinical isolate 261/08, 18 h; summary of the method: as §2
# [19] = test system: Enterococcus hirae; test: Antibacterial activity against Enterococcus hirae ATCC 10541 at 400 ug/disc after 18 hrs by disc diffusion method; format: functional; summary of the method: as §4
# [20] = test system: Staphylococcus aureus; test: Antibacterial activity against methicillin-resistant Staphylococcus aureus clinical isolate 357/09 after 18 hrs by twofold serial agar dilution technique; format: functional; details: clinical isolate 357/09, 18 h; summary of the method: as §2
# [21] = test system: Staphylococcus epidermidis; test: Antibacterial activity against methicillin-resistant Staphylococcus epidermidis clinical isolate 318/08 after 18 hrs by twofold serial agar dilution technique; format: functional; details: clinical isolate 318/08, 18 h; summary of the method: as §2
# [22] = test system: Bordetella bronchiseptica; test: Antibacterial activity against Bordetella bronchiseptica ATCC 4617 at 400 ug/disc after 18 hrs by disc diffusion method; format: functional, organism-based; summary of the method: as §4
# [23] = test system: Escherichia coli; test: Antibacterial activity against Escherichia coli ATCC 25922 at 400 ug/disc after 18 hrs by disc diffusion method; format: functional, organism-based; summary of the method: as §4
# [24] = test system: Micrococcus luteus; test: Antibacterial activity against Micrococcus luteus ATCC 9341 at 400 ug/disc after 18 hrs by disc diffusion method; format: functional; details: ATCC 9341, 18 h, read-out: DIZ; summary of the method: as §4
# [25] = test system: Candida albicans; test: Antifungal activity against Candida albicans ATCC 90028 at 400 ug/disc after 18 hrs by disc diffusion method; format: functional, organism-based; summary of the method: as §3
# [26] = test system: Staphylococcus aureus; test: Antibacterial activity against methicillin-susceptible Staphylococcus aureus clinical isolate 267/08 after 18 hrs by twofold serial agar dilution technique; format: functional; details: clinical isolate 267/08, 18 h; summary of the method: as §2
# [27] = test system: Staphylococcus epidermidis; test: Antibacterial activity against methicillin-resistant Staphylococcus epidermidis clinical isolate 342/09 after 18 hrs by twofold serial agar dilution technique; format: functional; details: clinical isolate 342/09, 18 h; summary of the method: as §2
# [28] = test system: Escherichia coli; test: Antibacterial activity against Escherichia coli ATCC 10538 at 400 ug/disc after 18 hrs by disc diffusion method; format: functional, organism-based; summary of the method: as §4
# [29] = test system: Proteus vulgaris; test: Antibacterial activity against Proteus vulgaris NCTC 4635 at 400 ug/disc after 18 hrs by disc diffusion method; format: functional, organism-based; summary of the method: as §4
# [30] = test system: Staphylococcus epidermidis; test: Antibacterial activity against methicillin-resistant Staphylococcus epidermidis clinical isolate 311/08 after 18 hrs by twofold serial agar dilution technique; format: functional; details: clinical isolate 311/08, 18 h; summary of the method: as §2
# [31] = test system: Staphylococcus aureus; test: Antibacterial activity against Staphylococcus aureus ATCC 6538 after 18 hrs by twofold serial agar dilution technique; format: functional; details: ATCC 6538, 18 h; summary of the method: as §1
# [32] = test system: Staphylococcus aureus; test: Antibacterial activity against methicillin-susceptible Staphylococcus aureus clinical isolate 367/09 after 18 hrs by twofold serial agar dilution technique; format: functional; details: clinical isolate 367/09, 18 h; summary of the method: as §2
# [33] = test system: Staphylococcus epidermidis; test: Antibacterial activity against methicillin-resistant Staphylococcus epidermidis clinical isolate 377/09 after 18 hrs by twofold serial agar dilution technique; format: functional; details: clinical isolate 377/09, 18 h; summary of the method: as §2
# [34] = test system: Staphylococcus aureus; test: Antibacterial activity against methicillin-resistant Staphylococcus aureus clinical isolate 277/08 after 18 hrs by twofold serial agar dilution technique; format: functional; details: clinical isolate 277/08, 18 h; summary of the method: as §2
# [35] = test system: Staphylococcus epidermidis; test: Antibacterial activity against methicillin-resistant Staphylococcus epidermidis clinical isolate 340/09 after 18 hrs by twofold serial agar dilution technique; format: functional; details: clinical isolate 340/09, 18 h; summary of the method: as §2
# [36] = test system: Staphylococcus aureus; test: Antibacterial activity against methicillin-resistant Staphylococcus aureus clinical isolate 325/09 after 18 hrs by twofold serial agar dilution technique; format: functional; details: clinical isolate 325/09, 18 h; summary of the method: as §2
Compound,MIC [1] [µg/mL],MIC [2] [µg/mL],MIC [3] [µg/mL],MIC [4] [µg/mL],diameter of the inhibition zone (DIZ) [5],MIC [6] [µg/mL],diameter of the inhibition zone (DIZ) [7],zone of inhibition at 400 µg/disc [8] [mm],MIC [9] [µg/mL],MIC [10] [µg/mL],MIC [11] [µg/mL],MIC [12] [µg/mL],diameter of the inhibition zone (DIZ) [13],diameter of the inhibition zone (DIZ) [14],MIC [15] [µg/mL],MIC [16] [µg/mL],zone of inhibition at 400 µg/disc [17] [mm],MIC [18] [µg/mL],MIC [20] [µg/mL],MIC [21] [µg/mL],further results
S=C(Nc1ccccc1)Nc1nc[nH]n1,100,50,50,100,inactive,100,inactive,16,50,50,100,100,inactive,inactive,100,100,12,50,50,50,diameter of the inhibition zone (DIZ) [19]: inactive; diameter of the inhibition zone (DIZ) [22]: inactive; diameter of the inhibition zone (DIZ) [23]: inactive; zone of inhibition at 400 µg/disc [24]: 14 mm; diameter of the inhibition zone (DIZ) [25]: inactive; MIC [26]: 50 µg/mL; MIC [27]: 200 µg/mL; diameter of the inhibition zone (DIZ) [28]: inactive; diameter of the inhibition zone (DIZ) [29]: inactive; MIC [30]: 100 µg/mL; MIC [31]: 100 µg/mL; MIC [32]: 50 µg/mL; MIC [33]: 50 µg/mL; MIC [34]: 50 µg/mL; MIC [35]: 50 µg/mL; MIC [36]: 50 µg/mL
S=C(Nc1ccc(Br)cc1)Nc1nc[nH]n1,25,25,12.5,50,inactive,100,inactive,30,12.5,50,50,50,inactive,inactive,50,100,29,25,50,25,"zone of inhibition at 400 µg/disc ([19]; ATCC 10541, 18 h, read-out: DIZ): 25 mm; diameter of the inhibition zone (DIZ) [22]: inactive; diameter of the inhibition zone (DIZ) [23]: inactive; zone of inhibition at 400 µg/disc [24]: 28 mm; diameter of the inhibition zone (DIZ) [25]: inactive; MIC [26]: 25 µg/mL; MIC [27]: 25 µg/mL; diameter of the inhibition zone (DIZ) [28]: inactive; diameter of the inhibition zone (DIZ) [29]: inactive; MIC [30]: 50 µg/mL; MIC [31]: 50 µg/mL; MIC [32]: 50 µg/mL; MIC [33]: 25 µg/mL; MIC [34]: 50 µg/mL; MIC [35]: 25 µg/mL; MIC [36]: 50 µg/mL"
